# Compound activity: PubChem, Broad Institute
# Rtt109 HAT inh: C. albicans Rtt109 histone acetyltransferase inhibition; Q5AAJ8; purified Rtt109/Vps75, ThioGlo CoA-SH fluorescence, 4 h; inhibition, % at 34.9 µM; hit rate 0.16% among 330,000; AID 540336;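 active = inhibition of at least 50% in every replicate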
# SR-BI DiI inh: mouse SR-BI HDL lipid transfer inhibition; Q61009; ldlA[mSR-BI] CHO cells, DiI-HDL uptake fluorescence, 3 h; inhibition, % at 12.5 µM; hit rate 0.96% among 320,000; AID 488896;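 active = mean replicate inhibition of at least 70% and a set share of replicates each scoring 70 or more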;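 note: 0% = median of neutral control wells and 100% = median of positive control wells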
# Target sequence (Q61009 whole entry, looked up): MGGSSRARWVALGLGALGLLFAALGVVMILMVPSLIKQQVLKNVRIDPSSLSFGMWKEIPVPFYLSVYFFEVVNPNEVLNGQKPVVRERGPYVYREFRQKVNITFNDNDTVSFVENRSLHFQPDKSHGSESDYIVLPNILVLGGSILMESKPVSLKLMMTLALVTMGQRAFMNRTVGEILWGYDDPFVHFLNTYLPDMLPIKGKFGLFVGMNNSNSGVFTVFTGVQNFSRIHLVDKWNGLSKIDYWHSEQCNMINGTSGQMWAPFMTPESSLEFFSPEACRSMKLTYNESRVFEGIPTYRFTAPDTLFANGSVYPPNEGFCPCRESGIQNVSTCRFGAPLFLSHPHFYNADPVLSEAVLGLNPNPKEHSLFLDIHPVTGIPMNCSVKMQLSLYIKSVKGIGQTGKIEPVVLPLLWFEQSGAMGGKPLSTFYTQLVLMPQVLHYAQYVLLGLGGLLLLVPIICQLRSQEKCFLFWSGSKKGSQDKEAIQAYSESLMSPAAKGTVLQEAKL
# SR-BI DiI-HDL act: activators of SR-BI mediated HDL lipid uptake; CHO ldlA[mSR-BI] cells, DiI-HDL uptake fluorescence, 3 h; 100 = double the neutral-control signal; activation, % at 12.5 µM; hit rate 0.096% among 320,000;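 active = mean replicate activation of at least 60% and every replicate at or above 60%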;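 note: 0% = median plate neutral-control signal and 100% = twice that signal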
#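 Test system: SR-BI-overexpressing, LDLR-lacking CHO cells; Medium: Ham's F12 with 0.5% BSA, HEPES 25 mM, pH 7.4; Schedule: 3 h, 37 °C; Technique: bottom-read fluorescence, 550/595 nm.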
# Glyco luc inh: N-linked glycosylation inhibition | D54 ERlucT glycosylation luciferase reporter, 24 h; percent of 100 nM tunicamycin response | reporter increase, % at 12.5 µM | hit rate 0.23% among 360,000;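 active = mean luciferase reporter signal, scaled so untreated is 0 and the glycosylation-blocking control 100, at or above a set limit in every replicate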;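 note: luciferase carries N-glycosylation sites so blocking glycosylation raises the light; 0% = median of neutral control wells and 100% = median of 100 nM tunicamycin wells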
# HIV Env fusion: HIV envelope-mediated fusion inhibition. inhibition, % at 12.3 µM. hit rate 1.1% among 360,000. HeLa-JRFL Env/CEM21 cell fusion, luciferase;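 active = mean replicate inhibition score of at least 50 and every replicate individually at or above 50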;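 note: 0% = plate neutral controls and 100% = maraviroc near 300 nM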
# PglD DTNB: inhibitors of Campylobacter jejuni PglD acetyltransferase; purified PglD enzyme, DTNB colorimetric CoA detection; inhibition, % at 12.5 µM; hit rate 0.098% among 360,000; in the data active = inhibition above about 16%, passing the limit was not always enough
# * hit, by the source's call; i = inactive; ? = inconclusive; nt = no result shown; [ ] = remark or other dose. In the library only some 1.9% were active in any assay of this set; here they are far more common.
SMILES,Rtt109 HAT inh,SR-BI DiI inh,SR-BI DiI-HDL act,Glyco luc inh,HIV Env fusion,PglD DTNB
NS(=O)(=O)c1ccc(N/N=C/c2cn(-c3ccccc3)nc2-c2cccs2)c([N+](=O)[O-])c1,-2,104*,-104,0,36,2
Cn1cccc1-c1nc2ccc(NC(=O)c3ccc([N+](=O)[O-])cc3)cc2[nH]1,-13,87*,-87,10,-165,2
Cc1ccc(-c2nc(Nc3cccc(O)c3)c3ccccc3n2)cc1,-1,69,-69,3,3,0
COc1ccccc1C#Cc1ccc2c(c1)O[C@@H](CN(C)Cc1ccncc1)[C@H](C)CN([C@H](C)CO)S2(=O)=O,nt,nt,nt,nt,52*[16.7 µM],2
Cc1ccc(S(=O)(=O)NC2c3cccc4cccc(c34)C2Sc2nc(C)cc(C)n2)cc1 (centres undefined),5,41,-41,-6,98*,-3
C[C@H]1CN([C@@H](C)CO)S(=O)(=O)c2ccc(-c3cccc(C#N)c3)cc2O[C@@H]1CN(C)Cc1cccc(F)c1,nt,nt,nt,nt,24[16.7 µM],-1
C[C@@H]1CN([C@@H](C)CO)C(=O)Cc2cc(NC(=O)Nc3ccc(C(F)(F)F)cc3)ccc2O[C@@H]1CN(C)S(=O)(=O)c1ccc(Cl)cc1,3,-90,90*,-7,28,-2
CCNC(=O)Nc1ccc2c(c1)C(=O)N(C)[C@H]1CC[C@H](CC(=O)Nc3ccccc3OC)O[C@@H]1CO2,nt,nt,nt,nt,8[16.7 µM],nt
CNS(=O)(=O)c1ccc2c3c(cccc13)C(=O)N2,3,13,-13,1,13,3
COc1cccc(-c2ccc3c(c2)O[C@H](CN(C)C(=O)C2CCOCC2)[C@H](C)CN([C@@H](C)CO)S3(=O)=O)c1,nt,nt,nt,nt,nt,2
CC(C)COc1ccc(-c2nn(-c3ccccc3)cc2C(=O)Nc2nccs2)cc1,9,-12,12,0,72*,-1
CCC(C)NC(=O)c1cc2c(=O)n(CC)c3ccccc3c2s1 (centres undefined),-2,74*,-74,6,-13,0
CC(C)c1cc(-c2cc(-c3ccc(Cl)cc3)on2)nc(NC2CCCC2)n1,21,10,-14,-2,-10,-3
CCNC(=O)C[C@@H]1CC[C@H]2[C@@H](COC[C@@H](O)CN2C(=O)c2ccccn2)O1,nt,nt,nt,nt,11[16.7 µM],0
Cc1ccc(S(=O)(=O)N(C)C[C@@H]2OCCCC[C@H](C)Oc3ccc(NC(=O)Nc4ccc5c(c4)OCO5)cc3C(=O)N([C@@H](C)CO)C[C@H]2C)cc1,nt,nt,nt,nt,43[16.7 µM],4
CCn1c(=O)c2cc(C(=O)NCC(OC)OC)sc2c2ccccc21,0,25,-25,9,16,7
COc1ccccc1Nc1nc(-c2sc(NC(=O)CC(C)C)nc2C)cs1,10,38,-38,-7,15,-7
CCN(C[C@H]1N[C@@](CC)(C(=O)OC)[C@H]2C(=O)N(Cc3ccccc3)C(=O)[C@@H]12)S(=O)(=O)c1ccc(OC(F)(F)F)cc1,-3,-15,15,-5,87*,6
COc1cc(-c2coc3c(C(=O)NCc4ccc(N(C)C)cc4)cccc23)ccc1O,nt,nt,nt,2,-2,1
C/C(=N\Nc1nc(C)c(C)s1)c1ccc([N+](=O)[O-])cc1,-6,81*,-81,5,-56,nt
CCOc1ccc(S(=O)(=O)NCCN2CCOCC2)c2ccccc12,nt,1,-1,3,3,-7
COc1cc(/C=C/C(=O)Nc2nnc(CC(C)C)s2)cc(OC)c1OC,-5,53,-53,-2,57*,nt
CN(C)c1ccc(C(C[N+](=O)[O-])c2c(N)n(C)c(=O)n(C)c2=O)c(F)c1C#N (centres undefined),12,16,-16,28*,11,-1
N#C[C@H]1[C@@H](c2ccccc2/C=C/c2ccccc2)[C@@H](CO)N1S(=O)(=O)c1cccc(F)c1,nt,nt,nt,nt,58*[16.7 µM],nt
COc1ccc(NC(=O)N2CCN(c3nc(-c4cccc(OC)c4)cs3)CC2)cc1,1,71*,-71,-5,63*,-3
Cn1nc(C(F)(F)F)c(/C=N/OC(=O)c2ccccc2)c1SCc1ccccc1Cl,0,17,-17,55*,?,nt
COc1ccc(C(=O)CSc2nnc(-c3cccnc3)n2Cc2ccco2)cc1,-15,8,-8,0,15,-2
COc1ccc(-c2nc(-c3cccs3)no2)cc1,52*,nt,nt,-18,-32,nt
C[C@H](CO)N1C[C@H](C)[C@@H](CN(C)Cc2ccc3c(c2)OCO3)Oc2ccc(NC(=O)Nc3ccc(C(F)(F)F)cc3)cc2CC1=O,nt,nt,nt,nt,42[16.7 µM],0
